Assays:
[1] = target: T1, Endothelin receptor type B (Sus scrofa, UniProt P35463); experiment: Binding affinity to endothelin B receptor measured by inhibition of [125I]ET-3 binding recombinant pig ET-B receptor expressed in COS-7 cells; type: cell-based
T1 sequence (P35463 whole entry): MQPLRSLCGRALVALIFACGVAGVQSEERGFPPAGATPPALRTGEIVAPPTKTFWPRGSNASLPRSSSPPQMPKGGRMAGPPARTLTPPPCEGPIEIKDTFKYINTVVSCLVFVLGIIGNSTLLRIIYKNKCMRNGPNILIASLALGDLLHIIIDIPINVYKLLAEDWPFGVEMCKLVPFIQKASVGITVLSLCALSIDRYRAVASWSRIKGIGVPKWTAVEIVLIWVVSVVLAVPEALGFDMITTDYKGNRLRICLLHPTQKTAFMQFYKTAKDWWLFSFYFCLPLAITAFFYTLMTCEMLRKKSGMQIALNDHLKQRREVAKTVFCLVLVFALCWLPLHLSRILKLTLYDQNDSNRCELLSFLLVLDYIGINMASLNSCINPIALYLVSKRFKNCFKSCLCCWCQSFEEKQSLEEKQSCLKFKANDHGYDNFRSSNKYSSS
Procedure, shortened: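 COS cells transfected with porcine ETB cDNA, in Hank's solution with 20 mM HEPES and protease inhibitors. Stopped by filtration on GF/C filters presoaked in 1% polyethylenimine, washed with 50 mM Tris-HCl pH 7.4, then counted. Nonspecific binding taken with 0.1 μM ET-3.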

Endothelin-1 receptor = target: T2, Endothelin-1 receptor (Rattus norvegicus, UniProt P26684); experiment: Binding affinity for endothelin A receptor by inhibition of [125I]ET1 binding in rat aorta smooth muscle cells; type: tissue-based
T2 sequence (P26684 whole entry): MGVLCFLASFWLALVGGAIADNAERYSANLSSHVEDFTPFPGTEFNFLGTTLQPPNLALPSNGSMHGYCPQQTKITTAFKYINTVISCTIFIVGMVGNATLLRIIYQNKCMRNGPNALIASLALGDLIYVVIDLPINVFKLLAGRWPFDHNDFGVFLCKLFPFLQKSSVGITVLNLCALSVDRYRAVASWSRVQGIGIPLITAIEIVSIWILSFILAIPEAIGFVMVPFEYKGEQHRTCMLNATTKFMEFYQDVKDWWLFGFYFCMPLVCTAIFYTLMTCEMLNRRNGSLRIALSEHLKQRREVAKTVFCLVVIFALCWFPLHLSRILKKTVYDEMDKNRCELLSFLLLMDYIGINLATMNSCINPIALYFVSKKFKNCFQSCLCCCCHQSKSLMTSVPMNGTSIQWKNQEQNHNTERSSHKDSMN

[2] = Ratio of inhibitory concentrations at ET-B receptor relative to that of ET-A receptor

Row | SMILES | IC50 [1] | IC50 (Endothelin-1 receptor) | Ratio [2]
1 | O=C(O)C1=C(c2ccccc2)c2ccccc2OC1c1ccc2c(c1)OCO2 (configuration not stated) | > 100000 nM | 780 nM | 
2 | COc1ccc(C2=C(C(=O)NS(C)(=O)=O)C(c3ccc4c(c3)OCO4)Oc3ccc(OC(C)C)cc32)cc1 (configuration not stated) |  | 1.8 nM | 
3 | CCCOc1ccc2c(c1)OC(c1ccc3c(c1)OCO3)C(C(=O)O)=C2c1ccc(OC)cc1 (configuration not stated) | 2300 nM | 970 nM | 2.4
4 | CC(C)Oc1ccc2c(c1)C(Cl)=C(C(=O)O)C(c1ccc3c(c1)OCO3)O2 (configuration not stated) | 7200 nM | 12 nM | 
5 | CCOc1ccc2c(c1)C(c1ccc(OC)cc1)=C(C(=O)O)C(c1ccc3c(c1)OCO3)O2 (configuration not stated) | 400 nM | 3.8 nM | 110
6 | COc1ccc(C2=C(C(=O)O)C(c3ccc4c(c3)OCO4)Oc3ccc(C(C)C)cc32)cc1 (configuration not stated) | 190 nM | 110 nM | 1.7
7 | Cc1ccc(C2=C(C(=O)O)C(c3ccc4c(c3)OCO4)Oc3ccccc32)cc1 (configuration not stated) | 6900 nM | 530 nM | 
8 | C=CCCCOC1=C(C(=O)O)C(c2ccc3c(c2)OCO3)Oc2ccc(OC(C)C)cc21 (configuration not stated) |  | 0.33 nM | 
9 | CC(C)Oc1ccc2c(c1)C(c1ccc3c(c1)OCO3)=C(C(=O)O)C(c1ccc(C(C)C)cc1)O2 (configuration not stated) | 2700 nM |  | 
10 | O=C(O)C1=C(c2ccc3c(c2)OCO3)c2ccccc2OC1c1ccc2c(c1)OCO2 (configuration not stated) | 710 nM | 350 nM | 
11 | CCCCCCCCCCOC1=C(C(=O)O)C(c2ccc3c(c2)OCO3)Oc2ccc(OC(C)C)cc21 (configuration not stated) | 7600 nM | 130 nM | 
12 | CCCC[C@@H]1c2cc(OC(C)C)ccc2O[C@H](c2ccc3c(c2)OCO3)[C@H]1C(=O)O |  | 77 nM | 
13 | CCCCOC1=C(C(=O)O)C(c2ccc3c(c2)OCO3)Oc2ccc(OC(C)C)cc21 (configuration not stated) |  |  | 1900
14 | CC(C)Oc1ccc2c(c1)C(c1ccc(OCc3ccccc3)cc1)=C(C(=O)O)C(c1ccc3c(c1)OCO3)O2 (configuration not stated) | 600 nM | 6.3 nM | 
15 | COc1ccc(C2=C(C(N)=O)C(c3ccc4c(c3)OCO4)Oc3ccc(OC(C)C)cc32)cc1 (configuration not stated) |  | 630 nM | 
16 | CCCCOc1ccc2c(c1)C(c1ccc3c(c1)OCO3)=C(C(=O)O)C(c1ccc(OC3CCCC3)cc1)O2 (configuration not stated) | 2200 nM | 4800 nM | 
17 | CC(C)Oc1ccc2c(c1)C(c1ccc(C(C)C)cc1)=C(C(=O)O)C(c1ccc3c(c1)OCO3)O2 (configuration not stated) | 750 nM | 4.9 nM | 
18 | CCCCC1=C(C(=O)NS(C)(=O)=O)C(c2ccc3c(c2)OCO3)Oc2ccc(OC(C)C)cc21 (configuration not stated) |  | 48 nM | 
19 | CC(C)c1ccc(C2=C(C(=O)O)C(c3ccc4c(c3)OCO4)Oc3ccccc32)cc1 (configuration not stated) | 2100 nM | 83 nM | 

Row | SMILES | IC50 [1] | IC50 (Endothelin-1 receptor) | Ratio [2]
20 | CCCCOc1ccc2c(c1)C(c1ccc3c(c1)OCO3)=C(C(=O)O)C(c1ccc(OC)cc1OC)O2 (configuration not stated) | 35 nM | 18 nM | 
21 | COc1ccc(CCOC2=C(C(=O)O)C(c3ccc4c(c3)OCO4)Oc3ccc(OC(C)C)cc32)cc1 (configuration not stated) | 200 nM | 3 nM | 
22 | CCCOc1ccc2c(c1)C(c1ccc3c(c1)OCO3)=C(C(=O)O)C(c1ccc(OC)cc1)O2 (configuration not stated) | 72 nM | 220 nM | 
23 | CCCCC1=C(C(=O)OC)C(c2ccc3c(c2)OCO3)Oc2ccc(OC(C)C)cc21 (configuration not stated) |  | > 10000 nM | 
24 | CCCCOc1ccc2c(c1)C(c1ccc3c(c1)OCO3)=C(C(=O)O)C(c1ccccc1OC)O2 (configuration not stated) | 760 nM | 130 nM | 
25 | CCCCC1=C(C(N)=O)C(c2ccc3c(c2)OCO3)Oc2ccc(OC(C)C)cc21 (configuration not stated) |  | 410 nM | 
26 | CCCCOc1ccc2c(c1)C(c1ccc3c(c1)OCO3)=C(C(=O)O)C(c1ccc(OC)c(OC)c1)O2 (configuration not stated) | 400 nM | 810 nM | 
27 | CCCCOc1ccc2c(c1)C(c1ccc3c(c1)OCO3)=C(C(=O)O)C(c1cccc(OC)c1)O2 (configuration not stated) | 160 nM | 350 nM | 
28 | CCOC1=C(C(=O)O)C(c2ccc3c(c2)OCO3)Oc2ccc(OC(C)C)cc21 (configuration not stated) | 2800 nM | 2.2 nM | 
29 | COc1ccc(C2=C(C(=O)O)C(c3ccc4c(c3)OCO4)Oc3ccc(OC(C)C)cc32)cc1 (configuration not stated) |  | 0.51 nM | 
30 | COC(=O)C1=C(c2ccc(OC)cc2)c2cc(OC(C)C)ccc2OC1c1ccc2c(c1)OCO2 (configuration not stated) |  | > 10000 nM | 
31 | CCCCC1=C(C(=O)O)C(c2ccc3c(c2)OCO3)Oc2ccc(OC(C)C)cc21 (configuration not stated) |  |  | 840
32 | CCCCC1=C(c2nnn[nH]2)C(c2ccc3c(c2)OCO3)Oc2ccc(OC(C)C)cc21 (configuration not stated) |  | 18 nM | 
33 | COc1ccccc1C1=C(C(=O)O)C(c2ccc3c(c2)OCO3)Oc2ccccc21 (configuration not stated) | 31000 nM | 2200 nM | 
34 | CC(C)Oc1ccc2c(c1)C(c1ccc(O)cc1)=C(C(=O)O)C(c1ccc3c(c1)OCO3)O2 (configuration not stated) | 4800 nM | 4.1 nM | 
35 | CCCCOc1ccc2c(c1)C(c1ccc3c(c1)OCO3)=C(C(=O)O)C(c1ccc(OC)cc1)O2 (configuration not stated) | 43 nM |  | 
36 | CCOC1=C(C(=O)O)C(c2ccc3c(c2)OCO3)Oc2ccccc21 (configuration not stated) | 15000 nM | 290 nM | 
37 | COc1ccc(CC2=C(C(=O)O)C(c3ccc4c(c3)OCO4)Oc3ccc(OC(C)C)cc32)cc1 (configuration not stated) |  | 0.32 nM | 
38 | CC(C)Oc1ccc2c(c1)C(c1ccccc1)=C(C(=O)O)C(c1ccc3c(c1)OCO3)O2 (configuration not stated) |  | 3 nM | 

Row | SMILES | IC50 [1] | IC50 (Endothelin-1 receptor) | Ratio [2]
39 | CC(C)Oc1ccc2c(c1)C(OCCCC#N)=C(C(=O)O)C(c1ccc3c(c1)OCO3)O2 (configuration not stated) | 5800 nM | 6.8 nM | 
40 | O=C(O)C1=Cc2ccccc2OC1c1ccc2c(c1)OCO2 (configuration not stated) | > 100000 nM | 67000 nM | 
41 | CCCCOc1ccc(C2Oc3ccc(OCCCC)cc3C(c3ccc4c(c3)OCO4)=C2C(=O)O)cc1 (configuration not stated) | 3600 nM | 5200 nM | 
42 | CC(C)Oc1ccc2c(c1)C(c1ccc3c(c1)OCO3)=C(C(=O)O)C(c1ccc3c(c1)OCO3)O2 (configuration not stated) | 170 nM | 3.2 nM | 
43 | CC(C)Oc1ccc2c(c1)C=C(C(=O)O)[C@H](c1ccc3c(c1)OCO3)O2 | > 100000 nM |  | > 60
44 | CCCCCCCOC1=C(C(=O)O)C(c2ccc3c(c2)OCO3)Oc2ccc(OC(C)C)cc21 (configuration not stated) | 410 nM | 4.7 nM | 
45 | CCCCOc1ccc2c(c1)C(c1ccc3c(c1)OCO3)=C(C(=O)O)C(c1cc(OC)ccc1OC)O2 (configuration not stated) | 1600 nM | 160 nM | 
46 | O=C(O)C1=C(c2ccc(Cl)cc2)c2ccccc2OC1c1ccc2c(c1)OCO2 (configuration not stated) | 5800 nM | 800 nM | 
47 | COc1cccc(C2=C(C(=O)O)C(c3ccc4c(c3)OCO4)Oc3ccccc32)c1 (configuration not stated) | 2800 nM | 700 nM | 
48 | CCCOC1=C(C(=O)O)C(c2ccc3c(c2)OCO3)Oc2ccccc21 (configuration not stated) | 10000 nM | 160 nM | 
49 | CCCCOC1=C(C(=O)O)C(c2ccc3c(c2)OCO3)Oc2cc(OCCC)ccc21 (configuration not stated) | 2800 nM |  | 
50 | CC(C)Oc1ccc2c(c1)C(c1ccc(F)cc1)=C(C(=O)O)C(c1ccc3c(c1)OCO3)O2 (configuration not stated) |  | 8 nM | 
51 | CCCOc1ccc2c(c1)C(c1ccc3c(c1)OCO3)=C(C(=O)O)C(c1ccc3c(c1)OCO3)O2 (configuration not stated) | 80 nM | 43 nM | 
52 | CCCCOC1=C(C(=O)O)C(c2ccc3c(c2)OCO3)Oc2cccc(OCCC)c21 (configuration not stated) | 6000 nM |  | 
53 | COc1ccccc1C1=C(C(=O)O)C(c2ccc3c(c2)OCO3)Oc2ccc(OC(C)C)cc21 (configuration not stated) | 3500 nM | 3 nM | 
54 | COc1cccc(C2=C(C(=O)O)C(c3ccc4c(c3)OCO4)Oc3ccc(OC(C)C)cc32)c1 (configuration not stated) | 470 nM | 1.6 nM | 
55 | CCCCCOC1=C(C(=O)O)C(c2ccc3c(c2)OCO3)Oc2ccccc21 (configuration not stated) | 1100 nM | 29 nM | 
56 | COc1ccc(C2=C(C(=O)O)C(c3ccc4c(c3)OCO4)Oc3c(OC)cccc32)cc1 (configuration not stated) | 4000 nM |  | 
57 | COc1ccc([C@@H]2c3cc(OC(C)C)ccc3O[C@H](c3ccc4c(c3)OCO4)[C@H]2C(=O)O)cc1 | 3400 nM | 1.3 nM | 
